Measurements reported in ChEMBL document CHEMBL1926544, “Tyrosine-based 1-(S)-[3-hydroxy-2-(phosphonomethoxy)propyl]cytosine and -adenine ((S)-HPMPC and (S)-HPMPA) prodrugs: synthesis, stability, antiviral activity, and in vivo transport studies” (J Med Chem, 2011).

Test system: Human alphaherpesvirus 1
Assay: Antiviral activity against HSV1 KOS infected in HFF cells incubated for 3 days by plaque reduction assay
Assay type: functional, organism-based
Conditions: Human alphaherpesvirus 1, KOS, HFF, 72 h
Procedure, shortened: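 HFF monolayer plaque reduction, about 100 plaques per well. Drug overlay (100 µM down to 0.03 µM), about 3 days incubation, crystal violet staining, macroscopic plaques counted. IC50 from regression of % plaque reduction relative to no-drug wells. Duplicate; acyclovir run as positive control.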

In order of falling IC50:
1. CC(C)CNC(=O)[C@@H](N)Cc1ccc(OP2(=O)CO[C@@H](Cn3cnc4c(N)ncnc43)CO2)cc1 (mixture of isomers; form 1)  50 µM
2. CC(C)CNC(=O)[C@@H](N)Cc1ccc(OP(=O)(O)CO[C@H](CO)Cn2cnc3c(N)ncnc32)cc1  45 µM
3. Nc1ncnc2c1ncn2C[C@@H](CO)OCP(=O)(O)O  35 µM
4. COC(=O)[C@@H](N)Cc1ccc(OP2(=O)CO[C@@H](Cn3ccc(N)nc3=O)CO2)cc1 (mixture of isomers)  25 µM
5. COC(=O)[C@H](Cc1ccc(OP2(=O)CO[C@@H](Cn3ccc(N)nc3=O)CO2)cc1)NC(=O)[C@@H](N)C(C)C (mixture of isomers)  15 µM

Same assay, conditions: hff

In order of rising IC50:
1. CC(C)OC(=O)[C@@H](N)Cc1ccc(OP2(=O)CO[C@@H](Cn3ccc(N)nc3=O)CO2)cc1 (mixture of isomers; form 2)  3 µM
2. CC(C)OC(=O)[C@@H](N)Cc1ccc(OP2(=O)CO[C@@H](Cn3ccc(N)nc3=O)CO2)cc1 (mixture of isomers; form 1)  20 µM
3. COC(=O)[C@@H](N)Cc1ccc(OP2(=O)CO[C@@H](Cn3cnc4c(N)ncnc43)CO2)cc1 (mixture of isomers; form 2)  35 µM

Test system: not listed separately
Assay: Antiviral activity against Cowpox virus Brighton infected in HFF cells incubated for 3 days by plaque reduction assay
Assay type: functional, cell-based, Cowpox virus (Brighton Red)
Conditions: Cowpox virus, HFF, 72 h

In order of rising IC50:
1. CC(C)CNC(=O)[C@@H](N)Cc1ccc(OP(=O)(O)CO[C@H](CO)Cn2cnc3c(N)ncnc32)cc1  3 µM
2. Nc1ncnc2c1ncn2C[C@@H](CO)OCP(=O)(O)O  4 µM
3. Nc1ccn(C[C@@H](CO)OCP(=O)(O)O)c(=O)n1 [CIDOFOVIR]  30 µM
4. COC(=O)[C@H](Cc1ccc(OP2(=O)CO[C@@H](Cn3ccc(N)nc3=O)CO2)cc1)NC(=O)[C@@H](N)C(C)C (mixture of isomers)  30 µM
5. COC(=O)[C@@H](N)Cc1ccc(OP2(=O)CO[C@@H](Cn3ccc(N)nc3=O)CO2)cc1 (mixture of isomers)  50 µM

Same assay, conditions: hff

In order of rising IC50:
1. COC(=O)[C@@H](N)Cc1ccc(OP2(=O)CO[C@@H](Cn3cnc4c(N)ncnc43)CO2)cc1 (mixture of isomers; form 2)  3.5 µM
2. CC(C)CNC(=O)[C@@H](N)Cc1ccc(OP2(=O)CO[C@@H](Cn3cnc4c(N)ncnc43)CO2)cc1 (mixture of isomers; form 1)  7 µM
3. CC(C)OC(=O)[C@@H](N)Cc1ccc(OP2(=O)CO[C@@H](Cn3ccc(N)nc3=O)CO2)cc1 (mixture of isomers; form 2)  10 µM
4. CC(C)OC(=O)[C@@H](N)Cc1ccc(OP2(=O)CO[C@@H](Cn3ccc(N)nc3=O)CO2)cc1 (mixture of isomers; form 1)  40 µM

Test system: Human betaherpesvirus 5
Assay: Antiviral activity against HCMV Towne infected in HFF cells incubated for 10 days by plaque reduction assay
Assay type: functional, organism-based
Conditions: Human betaherpesvirus 5, Towne, HFF, 240 h
Procedure, shortened: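 Towne strain (plaque-purified P0) on HFF cells, about 100 plaques per well. Drug overlay (100 µM down to 0.03 µM), about 10 days incubation, crystal violet staining, microscopic plaques counted. IC50 from regression of % plaque reduction versus no-drug wells. Duplicate; ganciclovir as positive control.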

Nc1ccn(C[C@@H](CO)OCP(=O)(O)O)c(=O)n1 [CIDOFOVIR] and Nc1ncnc2c1ncn2C[C@@H](CO)OCP(=O)(O)O are within 1.5-fold of each other in IC50: 0.28 µM for the first, 0.41 µM for the second.

First: CC(C)CNC(=O)[C@@H](N)Cc1ccc(OP(=O)(O)CO[C@H](CO)Cn2cnc3c(N)ncnc32)cc1
Second: CC(C)OC(=O)[C@@H](N)Cc1ccc(OP2(=O)CO[C@@H](Cn3ccc(N)nc3=O)CO2)cc1 (mixture of isomers; form 1)
The IC50 of the first is 2.4-fold higher: 0.29 µM for the first, 0.12 µM for the second. The second is the more potent here.

Going from COC(=O)[C@H](Cc1ccc(OP2(=O)CO[C@@H](Cn3ccc(N)nc3=O)CO2)cc1)NC(=O)[C@@H](N)C(C)C (mixture of isomers) to COC(=O)[C@@H](N)Cc1ccc(OP2(=O)CO[C@@H](Cn3ccc(N)nc3=O)CO2)cc1 (mixture of isomers), the IC50 rises from under 0.1 µM to 0.23 µM. The first is the more potent here.

Same assay, conditions: hff

In order of rising IC50:
1. CC(C)OC(=O)[C@@H](N)Cc1ccc(OP2(=O)CO[C@@H](Cn3ccc(N)nc3=O)CO2)cc1 (mixture of isomers; form 2)  0.22 µM
2. CC(C)CNC(=O)[C@@H](N)Cc1ccc(OP2(=O)CO[C@@H](Cn3cnc4c(N)ncnc43)CO2)cc1 (mixture of isomers; form 1)  0.3 µM

Test system: Vaccinia virus
Assay: Antiviral activity against Vaccinia virus Copenhagen infected in HFF cells incubated for 3 days by plaque reduction assay
Assay type: functional, organism-based, Orthopoxvirus vaccinia
Conditions: Orthopoxvirus vaccinia, Copenhagen, HFF, 72 h

In order of falling IC50:
1. COC(=O)[C@H](Cc1ccc(OP2(=O)CO[C@@H](Cn3ccc(N)nc3=O)CO2)cc1)NC(=O)[C@@H](N)C(C)C (mixture of isomers)  20 µM
2. COC(=O)[C@@H](N)Cc1ccc(OP2(=O)CO[C@@H](Cn3ccc(N)nc3=O)CO2)cc1 (mixture of isomers)  4 µM
3. Nc1ncnc2c1ncn2C[C@@H](CO)OCP(=O)(O)O  2 µM
4. CC(C)CNC(=O)[C@@H](N)Cc1ccc(OP(=O)(O)CO[C@H](CO)Cn2cnc3c(N)ncnc32)cc1  0.5 µM

Same assay, conditions: hff

In order of rising IC50:
1. CC(C)CNC(=O)[C@@H](N)Cc1ccc(OP2(=O)CO[C@@H](Cn3cnc4c(N)ncnc43)CO2)cc1 (mixture of isomers; form 1)  4.5 µM
2. CC(C)OC(=O)[C@@H](N)Cc1ccc(OP2(=O)CO[C@@H](Cn3ccc(N)nc3=O)CO2)cc1 (mixture of isomers; form 2)  8 µM
3. CC(C)OC(=O)[C@@H](N)Cc1ccc(OP2(=O)CO[C@@H](Cn3ccc(N)nc3=O)CO2)cc1 (mixture of isomers; form 1)  30 µM

Test system: HFF
Assay: Cytotoxicity against HFF cells after 48 hrs by visual cytotoxicity observation assay
Assay type: cell-based, Homo sapiens
Conditions: Homo sapiens, HFF, 48 h

Nc1ccn(C[C@@H](CO)OCP(=O)(O)O)c(=O)n1 [CIDOFOVIR] and Nc1ncnc2c1ncn2C[C@@H](CO)OCP(=O)(O)O are the same in IC50: 100 µM for the first, 100 µM for the second.

Going from CC(C)CNC(=O)[C@@H](N)Cc1ccc(OP(=O)(O)CO[C@H](CO)Cn2cnc3c(N)ncnc32)cc1 to CC(C)CNC(=O)[C@@H](N)Cc1ccc(OP2(=O)CO[C@@H](Cn3cnc4c(N)ncnc43)CO2)cc1 (mixture of isomers; form 1), the IC50 rises from 100 µM to over 100 µM.

CC(C)OC(=O)[C@@H](N)Cc1ccc(OP2(=O)CO[C@@H](Cn3ccc(N)nc3=O)CO2)cc1 (mixture of isomers; form 1) and COC(=O)[C@@H](N)Cc1ccc(OP2(=O)CO[C@@H](Cn3ccc(N)nc3=O)CO2)cc1 (mixture of isomers) cannot be ordered by IC50: over 100 µM for the first, over 100 µM for the second.

Test system: KB
Assay: Cytotoxicity against human KB cells after 48 hrs by crystal violet staining based spectrophotometric analysis
Assay type: cell-based
Conditions: not given
Procedure, shortened: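 KB cells at 5000 per well, left overnight at 37 °C. Compound added at eight concentrations in triplicate, 48 h at 37 °C in CO2 (two population doublings). Cells ethanol-fixed and crystal violet stained; dye eluted with acidified ethanol, read at 570 nm. IC50 by regression of % inhibition against log concentration.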

Nc1ccn(C[C@@H](CO)OCP(=O)(O)O)c(=O)n1 [CIDOFOVIR] and Nc1ncnc2c1ncn2C[C@@H](CO)OCP(=O)(O)O cannot be ordered by IC50: over 100 µM for the first, over 100 µM for the second.

CC(C)CNC(=O)[C@@H](N)Cc1ccc(OP(=O)(O)CO[C@H](CO)Cn2cnc3c(N)ncnc32)cc1 and CC(C)CNC(=O)[C@@H](N)Cc1ccc(OP2(=O)CO[C@@H](Cn3cnc4c(N)ncnc43)CO2)cc1 (mixture of isomers; form 1) cannot be ordered by IC50: over 100 µM for the first, over 100 µM for the second.

COC(=O)[C@H](Cc1ccc(OP2(=O)CO[C@@H](Cn3ccc(N)nc3=O)CO2)cc1)NC(=O)[C@@H](N)C(C)C (mixture of isomers) and COC(=O)[C@@H](N)Cc1ccc(OP2(=O)CO[C@@H](Cn3ccc(N)nc3=O)CO2)cc1 (mixture of isomers) cannot be ordered by IC50: over 100 µM for the first, over 100 µM for the second.

CC(C)OC(=O)[C@@H](N)Cc1ccc(OP2(=O)CO[C@@H](Cn3ccc(N)nc3=O)CO2)cc1 (mixture of isomers; form 1) gave an IC50 of over 100 µM.
